From ChEMBL document CHEMBL4411280, “Synthesis, structure activity relationship and in vitro anti-influenza virus activity of novel polyphenol-pentacyclic triterpene conjugates” (Eur J Med Chem, 2019)
Calls of active or inactive are those of the source. No cut-off for these calls is given here.

Assays:
[1] = biological target: Hemagglutinin (Influenza A virus (A/Puerto Rico/8/1934(H1N1)), UniProt P03452); experiment: Binding affinity to recombinant Influenza A virus (A/California/04/2009 (H1N1)) hemagglutinin by SPR assay
Sequence of Hemagglutinin (Influenza A virus (A/Puerto Rico/8/1934(H1N1)), UniProt P03452) (P03452 whole entry): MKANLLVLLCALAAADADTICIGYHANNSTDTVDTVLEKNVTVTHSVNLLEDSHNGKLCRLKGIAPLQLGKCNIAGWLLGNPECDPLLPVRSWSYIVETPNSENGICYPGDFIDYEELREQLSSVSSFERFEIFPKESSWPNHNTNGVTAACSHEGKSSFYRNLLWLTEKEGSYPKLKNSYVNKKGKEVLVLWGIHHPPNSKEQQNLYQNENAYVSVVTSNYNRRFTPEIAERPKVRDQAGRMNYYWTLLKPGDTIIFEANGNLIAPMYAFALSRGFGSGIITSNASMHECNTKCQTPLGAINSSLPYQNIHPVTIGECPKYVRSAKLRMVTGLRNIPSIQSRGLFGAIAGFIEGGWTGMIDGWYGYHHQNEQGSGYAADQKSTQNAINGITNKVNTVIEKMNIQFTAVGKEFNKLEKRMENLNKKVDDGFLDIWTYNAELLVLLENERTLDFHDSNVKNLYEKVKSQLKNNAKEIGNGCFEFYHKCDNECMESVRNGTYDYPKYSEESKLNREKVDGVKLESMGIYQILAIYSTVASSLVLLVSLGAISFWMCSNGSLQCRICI
How it was run: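 HA immobilised on the sensor chip to about 16,000 RU. Compounds injected as analytes at various concentrations in PBS-P running buffer (10 mM phosphate, 2.7 mM KCl, 137 mM NaCl, 0.05% P20, […]), with 60 s contact and 60 s dissociation. KD determined.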

[2] = biological target: Hemagglutinin (Influenza A virus) (UniProt B4URE7); experiment: Inhibition of Influenza A virus A/WSN/33/H1N1 HA-mediated hemagglutination of chicken RBC measured after 30 mins
Sequence of Hemagglutinin (Influenza A virus) (B4URE7 as listed by the source): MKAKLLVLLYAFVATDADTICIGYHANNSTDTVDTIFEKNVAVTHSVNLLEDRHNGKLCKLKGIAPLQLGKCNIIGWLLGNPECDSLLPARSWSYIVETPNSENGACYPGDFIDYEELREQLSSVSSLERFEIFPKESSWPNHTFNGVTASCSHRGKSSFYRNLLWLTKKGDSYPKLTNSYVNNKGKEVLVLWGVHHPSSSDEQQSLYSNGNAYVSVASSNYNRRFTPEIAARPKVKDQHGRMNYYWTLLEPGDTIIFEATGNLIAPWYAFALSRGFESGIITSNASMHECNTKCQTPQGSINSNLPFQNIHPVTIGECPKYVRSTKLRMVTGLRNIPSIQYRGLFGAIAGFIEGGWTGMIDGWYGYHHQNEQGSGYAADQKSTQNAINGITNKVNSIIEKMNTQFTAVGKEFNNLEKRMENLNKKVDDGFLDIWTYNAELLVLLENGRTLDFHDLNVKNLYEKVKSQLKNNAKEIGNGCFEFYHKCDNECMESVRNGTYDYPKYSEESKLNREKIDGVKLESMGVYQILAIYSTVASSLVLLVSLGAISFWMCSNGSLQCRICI
How it was run: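 Compound serially diluted 3-fold in saline and mixed with an equal volume of A/WSN/33 virus (2 HA units). Freshly prepared chicken RBCs (1% v/v in saline) added. Incubated 30 min at room temperature, then agglutination scored visually. PBS as negative control, anti-HA antibody tested in parallel.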

[3] = test system: Influenza A virus; experiment: Antiviral activity against Influenza A virus A/WSN/33/H1N1 infected in MDCK cells assessed as reduction in virus-induced cytopathic effect after 40 hrs by CellTiter-Glo assay; assay type: functional, organism-based; settings: A/WSN/33/H1N1, MDCK
How it was run: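 MDCK cells seeded overnight, infected with influenza A/WSN/33 (H1N1) at MOI 0.1. Kept in DMEM with 1% FBS, test compound, TPCK-treated trypsin and 1% final DMSO for 40 h. Cell viability read by CellTiter-Glo luminescence. IC50 taken from dose-response.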

[4] = test system: MDCK; experiment: Cytotoxicity against MDCK cells at 50 uM after 40 hrs by CellTiter-Glo assay; assay type: cell-based, Canis lupus familiaris; settings: dog
How it was run: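 Single-concentration toxicity screen at 50 μM final on MDCK cells for 40 h, read by CellTiter-Glo. 0.5% DMSO final as negative control. Triplicate experiments, standard deviations shown.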

[5] = test system: Influenza A virus; experiment: Antiviral activity against Influenza A virus A/WSN/33/H1N1 infected in MDCK cells assessed as reduction in virus-induced cytopathic effect at 50 uM after 40 hrs by CellTiter-Glo assay; assay type: functional, organism-based
How it was run: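 Single-concentration screen at 50 μM final. MDCK cells infected with A/WSN/33 (H1N1) at MOI 0.1 in DMEM/1% FBS with TPCK-trypsin for 40 h, viability by CellTiter-Glo. 0.5% DMSO final as negative control, oseltamivir as positive control. Triplicate experiments, standard deviations shown.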

[6] = Cytotoxicity against MDCK cells after 40 hrs by CellTiter-Glo assay; assay type: cell-based, Canis lupus familiaris; settings: dog
How it was run: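 MDCK cells grown overnight in medium with 1% FBS, then exposed to increasing compound concentrations for 40 h. Viability measured by CellTiter-Glo luminescence, and CC50 derived from it.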

C[C@H]1[C@H](C)CC[C@]2(C(=O)NCCNC(=O)c3ccccc3O)CC[C@]3(C)C(=CC[C@@H]4[C@@]5(C)CC[C@H](O)C(C)(C)[C@@H]5CC[C@]43C)[C@H]12
Kd [1]: 15.6 µM | inhibition [2]: Dose-dependent effect | IC50 [3]: 5.8 µM | Activity [4]: Non-Toxic | Activity [5]: Active | CC50 at 40 h [6]: > 100 µM

CC1(C)CC[C@]2(C(=O)NCCNC(=O)c3ccccc3O)CC[C@]3(C)C(=CC[C@@H]4[C@@]5(C)CC[C@H](O)C(C)(C)[C@@H]5CC[C@]43C)[C@@H]2C1
Kd [1]: 36 µM | IC50 [3]: 7.65 µM | Activity [4]: Non-Toxic | Activity [5]: Active | CC50 at 40 h [6]: > 100 µM

C[C@H]1[C@H](C)CC[C@]2(C(=O)O)CC[C@]3(C)C(=CC[C@@H]4[C@@]5(C)CC[C@H](O)C(C)(C)[C@@H]5CC[C@]43C)[C@H]12 [URSOLIC ACID]
Kd [1]: 46.5 µM

C=C(C)[C@@H]1CC[C@]2(C(=O)NCCNC(=O)c3ccccc3O)CC[C@]3(C)[C@H](CC[C@@H]4[C@@]5(C)CC[C@H](O)C(C)(C)[C@@H]5CC[C@]43C)[C@@H]12
IC50 [3]: 9.55 µM | Activity [4]: Non-Toxic | Activity [5]: Active | CC50 at 40 h [6]: > 100 µM

C=C(C)[C@@H]1CC[C@]2(C(=O)NCCNC(=O)/C=C/c3ccc(O)cc3)CC[C@]3(C)[C@H](CC[C@@H]4[C@@]5(C)CC[C@H](O)C(C)(C)[C@@H]5CC[C@]43C)[C@@H]12
IC50 [3]: 15.7 µM | Activity [4]: Non-Toxic | Activity [5]: Active | CC50 at 40 h [6]: > 100 µM
